# ChEMBL document CHEMBL1255487, “Preclinical evaluation of the antifolate QN254, 5-chloro- N'6'-(2,5-dimethoxy-benzyl)-quinazoline-2,4,6-triamine, as an antimalarial drug candidate” (Antimicrob Agents Chemother, 2010)
# The source made the active and inactive calls. The calls are words filed in the database; no cut-off is given here.
# Legend:
# [1] = Clearance in CD-1 mouse at 5 mg/kg, iv; assay type: ADME, organism-based; parameters: dose 5 mg/kg, route intravenous; settings: in vivo
# Method in brief: (§1)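 Mice dosed with 25 mg/kg p.o. as a 2.5 mg/ml suspension in 0.5% CMC, or with 5 mg/kg i.v. at 1 mg/ml in 10% NMP, 30% PEG 400 and 60% of 10% vitamin E-TPGS. Blood sampled at several time points. Plasma extracted with acidified acetonitrile (8:1) and quantified by LC-MS, LLOQ 12 ng/ml.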
# [2] = system: Plasmodium berghei; assay: Antimalarial activity against Plasmodium berghei ANKA infected in NMRI mice (Mus musculus) assessed as survival rate at 10 mg/kg, perorally administered as single dose; assay type: functional; settings: route oral
# Method in brief: (§2)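 Infection: 5 female NMRI mice (20–22 g) per group, inoculated intravenously with 0.2 ml of donor blood at 1 × 10^8 parasitized erythrocytes/ml. Oral administration in 0.5% carboxymethyl cellulose. Survival time recorded up to 30 days after infection and averaged per group.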
# [3] = system: Plasmodium berghei; assay: Antimalarial activity against Plasmodium berghei ANKA infected in NMRI mice (Mus musculus) assessed as survival rate at 15 mg/kg, perorally administered as single dose; assay type: functional; settings: route oral; method in brief: as §2
# [4] = system: Mus musculus; assay: Toxicity in NMRI mice (Mus musculus) infected with Plasmodium berghei ANKA at 30 mg/kg, perorally administered as single dose measured up to 30 days postinfection; assay type: organism-based; parameters: dose 30 mg/kg, route oral; settings: in vivo, po, 720 h
# [5] = AUC (0 to 24 hrs) in Wistar rat at 50 mg/kg, po; assay type: ADME, organism-based; parameters: time < 24 hr, dose 50 mg/kg, route oral; settings: plasma
# [6] = system: Plasmodium berghei; assay: Antimalarial activity against Plasmodium berghei ANKA infected in NMRI mice (Mus musculus) assessed as cure rate at 100 mg/kg, perorally administered as single dose measured on […]; assay type: functional; settings: route oral
# Method in brief: (§3)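 Female NMRI mice (20–22 g), 5 per group, infected intravenously with 0.2 ml of 1 × 10^8 parasitized erythrocytes/ml from a fresh donor mouse. Compound suspended in 0.5% carboxymethyl cellulose and given orally. Survival followed to day 30 post-infection; an animal was scored cured if it survived to day 30 without parasites.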
# [7] = system: Plasmodium berghei; assay: Antimalarial activity against Plasmodium berghei ANKA infected in NMRI mice (Mus musculus) assessed as cure rate at 3 times 60 mg/kg, perorally measured on day 3 postinfection; assay type: functional; settings: route oral; method in brief: as §3
# [8] = Clearance in Wistar rat at 5 mg/kg, iv; assay type: ADME, organism-based; parameters: dose 5 mg/kg, route intravenous; settings: in vivo
# Method in brief: (§4)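 Rats dosed with 25 mg/kg p.o. as a 2.5 mg/ml suspension in 0.5% CMC, or with 5 mg/kg i.v. at 1 mg/ml in 10% NMP, 30% PEG 400 and 60% of 10% vitamin E-TPGS. Plasma sampled over time, extracted with acidified acetonitrile (8:1) and quantified by LC-MS, LLOQ 12 ng/ml.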
# [9] = system: Plasmodium falciparum; assay: Antimalarial activity against pyrimethamine-resistant Plasmodium falciparum clinical isolate harboring S108N, N51I, C59R mutation in DHFR assessed as decrease in parasitaemia; assay type: functional, organism-based
# Method in brief: (§5)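 P. falciparum grown in RPMI 1640 with 10% (v/v) human serum, 25 mM bicarbonate, 2 mM glutamine, 25 mM HEPES, 5 nM para-aminobenzoic acid and 23 nM folic acid. Parasites exposed to a concentration series. Read-out is [3H]hypoxanthine incorporation into nucleic acid. IC50 taken from non-linear regression of the dose–response curve.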
# [10] = system: Plasmodium berghei; assay: Antimalarial activity against Plasmodium berghei ANKA infected in NMRI mice (Mus musculus) assessed as reduction in parasitemia at 3 times 60 mg/kg, perorally measured on day 3 postinfection; assay type: functional; parameters: scale not given: the % may be the effect or the level left; settings: route oral
# Method in brief: (§6)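 P. berghei ANKA given intravenously to groups of 5 female NMRI mice (20–22 g): 0.2 ml of 1 × 10^8 parasitized erythrocytes/ml from a donor mouse. Oral dosing in 0.5% carboxymethyl cellulose. Parasitemia counted by microscopy. Activity is the control-minus-treated parasitemia difference, expressed as percent of untreated controls.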
# [11] = system: Mus musculus; assay: Toxicity in NMRI mice (Mus musculus) infected with Plasmodium berghei ANKA at 10 mg/kg, perorally administered as single dose measured up to 30 days postinfection; assay type: organism-based; parameters: dose 10 mg/kg, route oral; settings: in vivo, po, 720 h
# [12] = Half life in CD-1 mouse at 5 mg/kg, iv; assay type: ADME, organism-based; parameters: dose 5 mg/kg, route intravenous; settings: in vivo; method in brief: as §1
# [13] = system: Rattus norvegicus; assay: Toxicity in Wistar rat assessed as occurrence of inflammatory changes in gastric tract at => 50 mg/kg, po after 2 weeks; assay type: organism-based, Stomach; parameters: dose 50 mg/kg, route oral; settings: in vivo, 336 h
# Method in brief: (§7)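 Male Wistar rats, about 10 weeks old (254–292 g), 5 per group, gavaged daily with 50, 150 or 500 mg/kg/day. Vehicle was 10% of 1% aqueous Solutol HS15 plus 90% of 0.5% aqueous methylcellulose; exploratory 2-week design. Clinical observations, body weight, food intake, hematology, clinical chemistry and gross pathology recorded. Histopathology covered gross lesions and selected organs in the control and low-dose groups.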
# [14] = system: Plasmodium berghei; assay: Antimalarial activity against Plasmodium berghei ANKA infected in NMRI mice (Mus musculus) assessed as mean survival time at 3 times 60 mg/kg, perorally; assay type: functional, organism-based; parameters: dose 60 mg/kg
# [15] = system: Plasmodium berghei; assay: Antimalarial activity against Plasmodium berghei ANKA infected in NMRI mice (Mus musculus) assessed as reduction in parasitemia at 30 mg/kg, perorally administered as single dose measured on day 3 postinfection; assay type: functional; parameters: scale not given: the % may be the effect or the level left; settings: route oral; method in brief: as §6
# [16] = Cmax in CD-1 mouse at 25 mg/kg, po; assay type: ADME, organism-based; parameters: dose 25 mg/kg, route oral; settings: in vivo; method in brief: as §1
# [17] = system: Plasmodium berghei; assay: Antimalarial activity against Plasmodium berghei ANKA infected in NMRI mice (Mus musculus) assessed as survival rate at 100 mg/kg, perorally administered as single dose; assay type: functional; settings: route oral; method in brief: as §2
# [18] = system: Mus musculus; assay: Toxicity in NMRI mice (Mus musculus) infected with Plasmodium berghei ANKA at 60 mg/kg, perorally administered as single dose measured up to 30 days postinfection; assay type: organism-based; parameters: dose 60 mg/kg, route oral; settings: in vivo, po, 720 h
# [19] = Oral bioavailability in Wistar rat at 25 mg/kg; assay type: ADME, organism-based; settings: in vivo; method in brief: as §4
# [20] = Oral bioavailability in CD-1 mouse at 25 mg/kg; assay type: ADME, organism-based; settings: in vivo; method in brief: as §1
# [21] = system: Plasmodium berghei; assay: Antimalarial activity against Plasmodium berghei ANKA infected in NMRI mice (Mus musculus) assessed as reduction in parasitemia at 100 mg/kg, perorally administered as single dose measured on day 3 postinfection; assay type: functional; parameters: scale not given: the % may be the effect or the level left; settings: route oral; method in brief: as §6
# [22] = system: Plasmodium berghei; assay: Antimalarial activity against Plasmodium berghei ANKA infected in perorally dosed NMRI mice (Mus musculus) assessed as reduction in parasitemia administered as single dose measured on day 3 postinfection; assay type: functional; settings: po, 72 h
# [23] = system: Plasmodium berghei; assay: Antimalarial activity against Plasmodium berghei ANKA infected in NMRI mice (Mus musculus) assessed as reduction in parasitemia at 3 times 100 mg/kg, perorally measured on day 3 postinfection; assay type: functional; parameters: scale not given: the % may be the effect or the level left; settings: route oral; method in brief: as §6
# [24] = system: Plasmodium berghei; assay: Antimalarial activity against Plasmodium berghei ANKA infected in NMRI mice (Mus musculus) assessed as mean survival time at 3 times 100 mg/kg, perorally; assay type: functional, organism-based; parameters: dose 100 mg/kg
# [25] = system: Plasmodium falciparum; assay: Antimalarial activity against pyrimethamine-resistant Plasmodium falciparum clinical isolate harboring S108N, N51I mutation in DHFR assessed as decrease in parasitaemia; assay type: functional, organism-based; method in brief: as §5
# [26] = Half life in Wistar rat at 25 mg/kg, po; assay type: ADME, organism-based; parameters: dose 25 mg/kg, route oral; settings: in vivo; method in brief: as §4
# [27] = Volume of distribution in CD-1 mouse at 5 mg/kg, iv; assay type: ADME, organism-based; parameters: dose 5 mg/kg, route intravenous; settings: in vivo; method in brief: as §1
# [28] = system: Mus musculus; assay: Toxicity in NMRI mice (Mus musculus) infected with Plasmodium berghei ANKA at 3 times 100 mg/kg, perorally measured up to 30 days postinfection; assay type: organism-based; parameters: dose 100 mg/kg, route oral; settings: in vivo, po, 720 h
# [29] = system: Rattus norvegicus; assay: Toxicity in Wistar rat assessed as occurrence of massive bone marrow atrophy at => 50 mg/kg, po after 2 weeks; assay type: organism-based; parameters: dose 50 mg/kg, route oral; settings: in vivo, 336 h; method in brief: as §7
smiles,measurement,setting,value
COc1ccc(OC)c(CNc2ccc3nc(N)nc(N)c3c2Cl)c1,clearance,[1],51.1 mL/min/kg
same,Survival,[2],6 days
same,Survival,[3],6 days
same,Activity,[4],0%
same,AUC(0-t) at 24 h,[5],27600 ng·h/mL
same,Activity,[6],50%
same,Activity,[7],60%
same,clearance,[8],17 mL/min/kg
same,IC50,[9],11.7 nM
same,Activity,[10],>99.99%
same,Activity,[11],0%
same,half-life,[12],48 min
same,Activity,[13],Toxic
same,Activity,[14],inactive
same,Activity,[15],>99.99%
same,Cmax,[16],5.1 µM
same,Survival,[17],23.4 days
same,Activity,[18],0%
same,bioavailability,[19],63%
same,bioavailability,[20],100%
same,Activity,[21],>99.99%
same,ED50,[22],7.2 mg/kg
same,ED90,[22],12.4 mg/kg
same,Activity,[23],>99.99%
same,Activity,[24],inactive
same,IC50,[25],4.48 nM
same,half-life,[26],558 min
same,Vd,[27],2.85 L/kg
same,Activity,[28],80%
same,Activity,[29],Toxic
